Experimental data as given in ChEMBL document CHEMBL2321735, “Synthesis and biological evaluation of halogenated curcumin analogs as potential nuclear receptor selective agonists” (Bioorg Med Chem, 2013).
Each block holds one compound with its values, some of them ahead of it. The source made the active and inactive calls. The rule behind the calls is not given here.

What was measured:
[1] = target: T1, Vitamin D3 receptor (Homo sapiens) (UniProt P11473); assay: Agonist activity at human VDR expressed in human HCT116 cells assessed as CYP24A1 transcriptional activity at 20 to 40 uM after 24 hrs by luciferase reporter gene assay; format: cell-based; settings: HCT-116
T1 sequence (whole entry): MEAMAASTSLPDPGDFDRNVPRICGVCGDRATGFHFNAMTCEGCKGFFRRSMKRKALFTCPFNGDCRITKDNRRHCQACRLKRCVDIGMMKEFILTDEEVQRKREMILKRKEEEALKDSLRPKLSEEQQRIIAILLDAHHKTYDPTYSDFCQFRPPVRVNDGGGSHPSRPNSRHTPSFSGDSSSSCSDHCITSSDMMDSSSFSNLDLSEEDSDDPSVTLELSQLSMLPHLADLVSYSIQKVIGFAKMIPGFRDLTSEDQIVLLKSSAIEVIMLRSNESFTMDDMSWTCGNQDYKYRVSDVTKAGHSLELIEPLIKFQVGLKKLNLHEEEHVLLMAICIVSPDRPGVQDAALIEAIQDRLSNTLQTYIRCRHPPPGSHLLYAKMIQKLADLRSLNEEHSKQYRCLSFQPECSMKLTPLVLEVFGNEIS
Method in brief: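 HCT-116 cells (DMEM, 10% FBS, 37 °C, 5% CO2) plated at 90,000 cells/well ~24 h before transfection with a firefly luciferase reporter carrying the natural human CYP24A1 promoter (2 VDREs) plus Renilla control. Treated 18 h after transfection with 3.75 x 10^-5 M compound, 10^-10 M 1,25D or DMSO for 24 h. Read-out is dual luciferase, firefly/Renilla x10,000. Triplicate wells.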

[2] = target: T1, Vitamin D3 receptor (Homo sapiens); assay: Agonist activity at human VDR expressed in human HCT116 cells co-expressing VDRE assessed as XDR3 transcriptional activity at 20 to 40 uM after 24 hrs by luciferase reporter gene assay; format: cell-based; settings: HCT-116
Method in brief: (§1)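 HCT-116 cells were transfected with a firefly luciferase plasmid holding two copies of the CYP3A4 XDR3 VDRE, plus a Renilla control. From 18 h post-transfection they were exposed to 3.75 x 10^-5 M compound, 10^-10 M 1,25D or DMSO in complete medium for 24 h. Dual-luciferase firefly/Renilla ratio. Three independent experiments, triplicate wells, mean ± SD.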

[3] = target: T2, Retinoic acid receptor RXR-alpha (Homo sapiens) (UniProt P19793); assay: Induction of RXRalpha-AD/RXRalpha-BD (unknown origin) homodimerization expressed in human HCT116 cells at 20 to 40 uM after 24 hrs by luciferase reporter gene assay; format: cell-based; settings: HCT-116
T2 sequence (whole entry): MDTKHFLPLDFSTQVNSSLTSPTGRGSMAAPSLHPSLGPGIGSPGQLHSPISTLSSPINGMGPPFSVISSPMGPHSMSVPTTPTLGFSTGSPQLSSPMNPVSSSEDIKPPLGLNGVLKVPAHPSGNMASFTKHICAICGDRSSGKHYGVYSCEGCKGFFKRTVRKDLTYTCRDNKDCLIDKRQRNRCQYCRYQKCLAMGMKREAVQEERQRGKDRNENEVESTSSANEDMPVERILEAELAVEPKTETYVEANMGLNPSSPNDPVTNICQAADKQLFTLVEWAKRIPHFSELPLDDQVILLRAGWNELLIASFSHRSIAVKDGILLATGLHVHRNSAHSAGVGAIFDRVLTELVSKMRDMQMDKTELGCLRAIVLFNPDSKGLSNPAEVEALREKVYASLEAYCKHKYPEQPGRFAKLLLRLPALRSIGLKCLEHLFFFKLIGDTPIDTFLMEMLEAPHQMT
Method in brief: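 RXR–RXR homodimerization was measured by M2H in HCT-116 cells transfected with RXRα-AD prey, RXRα-BD bait, pFR-luc and Renilla control. […] Firefly luciferase was normalized to Renilla. Three independent experiments, triplicate samples, SD.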

[4] = target: T1, Vitamin D3 receptor (Homo sapiens); assay: Agonist activity at human VDR expressed in human HCT116 cells assessed as induction of recruitment of DRIP205 at 20 to 40 uM after 24 hrs by mammalian two hybrid system based luciferase reporter gene assay; format: cell-based; settings: HCT-116
Method in brief: (§2)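 M2H in HCT-116 used a VDR-AD prey with an SRC-1-BD or DRIP205-BD bait (50 ng each), 250 ng pFR-luc and 20 ng pRL-null per well. Cells were treated with 3.75 x 10^-5 M compound, 10^-10 M 1,25D or DMSO for 24 h. Firefly luciferase was normalized to Renilla. Duplicate experiments, triplicate samples, SD.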

[5] = target: T1, Vitamin D3 receptor (Homo sapiens); assay: Agonist activity at human VDR expressed in human HCT116 cells assessed as induction of recruitment of SRC-1 at 20 to 40 uM after 24 hrs by mammalian two hybrid system based luciferase reporter gene assay; format: cell-based; settings: HCT-116; method in brief: as §2
[6] = target: T3, Vitamin D3 receptor (Homo sapiens, UniProt P11473); assay: Agonist activity at human VDR expressed in human HCT116 cells co-expressing VDRE assessed as XDR3 transcriptional activity after 24 hrs by luciferase reporter gene assay; format: cell-based, HCT-116; method in brief: as §1
T3 sequence (P11473 whole entry): T1 sequence (whole entry)

Structure (SMILES): O=C(/C=C(O)/C=C/c1ccc(O)cc1F)/C=C/c1ccc(O)cc1F
Activity [1]: inactive
Activity [2]: inactive

Structure (SMILES): O=C(/C=C(\O)CCc1ccc(O)cc1F)CCc1ccc(O)cc1F
Activity [1]: inactive
Activity [2]: inactive

Structure (SMILES): COc1cc(/C=C/C(=O)/C=C(O)/C=C/c2cc(F)c(O)c(OC)c2)cc(F)c1O
Activity [2]: Active

Structure (SMILES): COc1cc(CCC(=O)/C=C(\O)CCc2cc(F)c(O)c(OC)c2)cc(F)c1O
Activity [1]: inactive
Activity [2]: inactive

Structure (SMILES): COc1cc(CCC(=O)/C=C(\O)CCc2ccc(O)c(OC)c2)ccc1O
Activity [2]: Active

Structure (SMILES): O=C(/C=C(O)/C=C/c1ccc(O)c(OC(F)(F)F)c1)/C=C/c1ccc(O)c(OC(F)(F)F)c1
Activity [3]: Active
Activity [4]: Active
Activity [5]: Active
Activity [1]: Active
Activity [2]: Active

Structure (SMILES): COc1cc(/C=C/C(=O)/C=C(O)/C=C/c2cc(I)c(O)c(OC)c2)cc(I)c1O
Activity [3]: Active
Activity [4]: Active
Activity [5]: Active
Activity [1]: Active
Activity [2]: Active

Second part, the compound after the results:

Activity [3]: Active
Activity [1]: Active
Activity [2]: Active
Structure (SMILES): COc1cc(/C=C/C(=O)/C=C(O)/C=C/c2cc(Cl)c(O)c(OC)c2)cc(Cl)c1O

Activity [3]: Active
Activity [1]: Active
Activity [2]: Active
Structure (SMILES): O=C(/C=C(O)/C=C/c1ccc(O)c(Br)c1)/C=C/c1ccc(O)c(Br)c1

Activity [3]: Active
Activity [4]: Active
Activity [5]: Active
Activity [1]: Active
Activity [2]: Active
Structure (SMILES): COc1cc(/C=C/C(=O)/C=C(O)/C=C/c2cc(Br)c(O)c(OC)c2)cc(Br)c1O

Activity [4]: Active
Activity [5]: Active
Activity [1]: Active
EC50 [6]: 20 µM
Structure (SMILES): COc1cc(/C=C/C(=O)CC(=O)/C=C/c2ccc(O)c(OC)c2)ccc1O [CURCUMIN]

Activity [3]: Active
Activity [1]: Active
Activity [2]: Active
Structure (SMILES): O=C(/C=C(O)/C=C/c1ccc(O)c(Cl)c1)/C=C/c1ccc(O)c(Cl)c1
